Results as given in article PMC6075869 (Journal of medicinal chemistry, 2017).

Tests used:
[1] = biological target: muscarinic acetylcholine receptor (mAchR) M5 (Homo sapiens, UniProt P08912); assay: Radioligand binding assay
M5 [2] = assay: Functional assay, antagonist activity on M5; assay type: cell-based
muscarinic receptor M4 = assay: Radioligand binding assay; conditions: no significant affinity up to 10 μM
muscarinic receptor M1 = assay: Radioligand binding assay; conditions: no significant affinity up to 10 μM
M5 [3] = assay: Tango assay, agonist activity on M5; assay type: cell-based
muscarinic M3 receptor [4] = assay: Functional assay, agonist activity on M3; assay type: cell-based
muscarinic M3 receptor [5] = assay: Radioligand binding assay
muscarinic receptor M2 = assay: Radioligand binding assay; conditions: no significant affinity up to 10 μM
nAchR α3β4 = nAchR α3β4 (Rattus norvegicus, UniProt P04757+P12392); assay: Radioligand binding assay; conditions: for ligand efficiency (LE): calculated from Ki
Sequence of nAchR α3β4 (P04757 26-499): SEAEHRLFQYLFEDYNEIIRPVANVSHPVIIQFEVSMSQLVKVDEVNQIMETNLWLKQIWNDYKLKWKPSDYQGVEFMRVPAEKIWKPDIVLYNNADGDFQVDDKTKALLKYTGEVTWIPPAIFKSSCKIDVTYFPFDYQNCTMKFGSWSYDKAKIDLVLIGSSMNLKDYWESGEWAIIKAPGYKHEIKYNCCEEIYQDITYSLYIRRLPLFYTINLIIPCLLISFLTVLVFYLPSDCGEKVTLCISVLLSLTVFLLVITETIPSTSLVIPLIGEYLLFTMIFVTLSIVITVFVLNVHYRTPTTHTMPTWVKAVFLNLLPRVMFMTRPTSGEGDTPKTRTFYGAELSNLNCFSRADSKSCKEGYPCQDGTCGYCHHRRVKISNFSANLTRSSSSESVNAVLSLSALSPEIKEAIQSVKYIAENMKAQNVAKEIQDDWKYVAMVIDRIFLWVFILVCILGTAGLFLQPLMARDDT
Sequence of nAchR α3β4 (P12392 21-495): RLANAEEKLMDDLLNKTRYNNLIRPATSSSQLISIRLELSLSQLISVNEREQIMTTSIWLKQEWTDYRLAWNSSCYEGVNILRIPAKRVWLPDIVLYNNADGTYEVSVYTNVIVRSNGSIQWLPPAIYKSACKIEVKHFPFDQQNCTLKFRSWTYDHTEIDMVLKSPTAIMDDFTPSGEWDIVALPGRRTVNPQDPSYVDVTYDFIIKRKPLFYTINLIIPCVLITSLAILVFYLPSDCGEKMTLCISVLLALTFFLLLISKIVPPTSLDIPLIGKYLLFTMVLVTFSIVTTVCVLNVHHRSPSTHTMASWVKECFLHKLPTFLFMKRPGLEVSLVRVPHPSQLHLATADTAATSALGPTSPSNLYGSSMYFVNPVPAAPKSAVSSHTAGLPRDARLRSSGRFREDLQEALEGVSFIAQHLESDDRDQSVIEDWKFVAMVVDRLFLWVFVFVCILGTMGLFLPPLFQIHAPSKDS

5-HT3 receptor = conditions: antagonist; cited from earlier work
5-HT1A receptor = conditions: agonist; cited from earlier work
5-HT2 receptor = conditions: agonist; cited from earlier work
5-HT1B receptor = conditions: agonist; cited from earlier work
[6] = biological target: metabotropic glutamate receptor 2; conditions: cited from earlier work
[7] = biological target: metabotropic glutamate receptor 3; conditions: cited from earlier work
[8] = system: vesicular acetylcholine transporter; conditions: cited from earlier work
HIV type 1 protease = conditions: cited from earlier work
[9] = biological target: muscarinic acetylcholine receptor M2; conditions: cited from earlier work
[10] = biological target: muscarinic acetylcholine receptor M1; conditions: cited from earlier work
carbonic anhydrase II = conditions: cited from earlier work
[11] = system: endothelial human nitric-oxide synthase; conditions: cited from earlier work
[12] = system: inducible human nitric-oxide synthase; conditions: cited from earlier work
[13] = system: brain human nitric-oxide synthase; conditions: cited from earlier work
histamine H3 receptor = conditions: cited from earlier work
σ opioid receptor = conditions: cited from earlier work
[14] = system: human sodium/glucose cotransporter 2; conditions: cited from earlier work
[15] = system: human sodium/glucose cotransporter 1; conditions: cited from earlier work
nAchR α4β4 = nAchR α4β4 (Rattus norvegicus, UniProt P09483+P12392); assay: Radioligand binding assay
Sequence of nAchR α4β4 (P09483 31-630): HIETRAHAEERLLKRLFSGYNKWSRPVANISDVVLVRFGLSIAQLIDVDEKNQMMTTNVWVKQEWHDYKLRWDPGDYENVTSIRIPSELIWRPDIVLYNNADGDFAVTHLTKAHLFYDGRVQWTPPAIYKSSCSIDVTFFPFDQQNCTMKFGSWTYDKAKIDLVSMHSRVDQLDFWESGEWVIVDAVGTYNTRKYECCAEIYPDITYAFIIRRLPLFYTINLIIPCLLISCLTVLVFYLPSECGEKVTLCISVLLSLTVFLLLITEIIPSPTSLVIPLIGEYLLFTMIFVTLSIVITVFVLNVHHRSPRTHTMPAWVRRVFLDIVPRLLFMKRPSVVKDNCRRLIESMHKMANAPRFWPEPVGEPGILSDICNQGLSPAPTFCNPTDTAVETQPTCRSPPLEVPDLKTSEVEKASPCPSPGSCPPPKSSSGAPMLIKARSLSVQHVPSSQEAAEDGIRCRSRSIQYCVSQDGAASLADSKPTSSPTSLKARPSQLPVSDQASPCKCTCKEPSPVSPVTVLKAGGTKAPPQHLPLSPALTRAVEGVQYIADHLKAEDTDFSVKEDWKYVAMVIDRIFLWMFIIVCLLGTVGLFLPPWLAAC
Sequence of nAchR α4β4 (P12392 21-495): as the sequence (P12392 21-495) above
Summary of the method: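 Ki from radioligand binding run by the NIMH PDSP protocols. Ligand efficiency derived from Ki as LE = −RT(lnKi)/Nheavy ≈ −1.373 log10Ki/Nheavy. R is the gas constant, T is the experimental temperature in Kelvin, and Nheavy is the heavy-atom count. LE is expressed in kcal/mol/heavy atom.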

[16] = biological target: human nicotinic acetylcholine receptor (nAchR) α2β4; assay: Radioligand binding assay

Sequence of muscarinic acetylcholine receptor (mAchR) M5 (P08912 whole entry): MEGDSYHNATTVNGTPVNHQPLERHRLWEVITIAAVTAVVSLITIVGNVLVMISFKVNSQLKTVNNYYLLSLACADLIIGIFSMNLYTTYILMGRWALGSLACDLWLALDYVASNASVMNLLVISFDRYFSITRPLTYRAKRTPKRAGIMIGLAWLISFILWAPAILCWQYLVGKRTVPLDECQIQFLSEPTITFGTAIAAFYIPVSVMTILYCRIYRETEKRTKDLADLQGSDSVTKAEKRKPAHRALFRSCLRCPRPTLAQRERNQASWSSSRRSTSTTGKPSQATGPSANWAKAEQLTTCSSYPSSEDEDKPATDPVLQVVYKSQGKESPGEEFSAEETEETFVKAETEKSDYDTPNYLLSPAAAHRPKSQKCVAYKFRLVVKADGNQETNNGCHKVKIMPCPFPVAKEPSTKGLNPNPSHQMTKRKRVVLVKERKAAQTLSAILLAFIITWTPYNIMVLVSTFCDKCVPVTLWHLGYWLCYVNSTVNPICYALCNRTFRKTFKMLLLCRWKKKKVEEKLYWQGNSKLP

For CCC(=O)OC1(c2ccccc2)CCN(C)CC1C (stereo not shown) [Alphaprodine], the Ki [1] was 0.771 µM, the “ligand efficiency (LE)” value ([1]; calculated from Ki) was 0.442 kcal/mol/heavy atom and the “antagonist activity on M5” value (M5 [2]) was “antagonist”. For the same compound, the affinity (muscarinic receptor M4) was > 10 µM, the affinity (muscarinic receptor M1) was > 10 µM and the “agonist activity on M5” value (M5 [3]) was “no agonist activity”. The “agonist activity on M3” value (muscarinic M3 receptor [4]) was “no agonist activity”, the “binding to M3” value (muscarinic M3 receptor [5]) was “did not bind” and the affinity (muscarinic M3 receptor [5]; no significant affinity up to 10 μM) was > 10 µM. For the same compound, the affinity (muscarinic receptor M2) was > 10 µM.
For Clc1cccc(SC2CCNCC2)n1 [Anpirtoline], the Ki (nAchR α3β4) is listed as 3.41 µM, the “ligand efficiency (LE)” value (nAchR α3β4) is listed as 0.536 kcal/mol/heavy atom and the Ki (5-HT3 receptor) is listed as 0.03 µM. The Ki (5-HT1A receptor) was 0.15 µM, the Ki (5-HT2 receptor) was 1.49 µM and the Ki (5-HT1B receptor) was 0.028 µM.
For N[C@@]1(C(=O)O)CS[C@H]2[C@H](C(=O)O)[C@H]21 [CHEMBL8839], the Ki [6] is given as 0.0406 µM and the Ki [7] is given as 0.0047 µM.
In the case of OC1CCCCC1N1CCC(C2CCN(C3CCCCC3O)CC2)CC1 (stereo not shown) [CHEMBL20429], the affinity [8] is given as 200 nM.
In the case of OC1CCCCC1N1CCC(C2CCCCC2)CC1 (stereo not shown) [CHEMBL21309], the affinity [8] is given as 40 nM.
In the case of O=C1N(Cc2ccc(O)cc2)[C@H](Cc2ccccc2)[C@H](O)[C@@H](O)[C@@H](Cc2ccccc2)N1Cc1ccc(O)cc1 [CHEMBL35860], the Ki (HIV type 1 protease) is given as 0.00012 µM.
For C[C@@H]1OC(=O)[C@H]2C[C@H]3CCCC[C@H]3[C@H](/C=C\[C@H]3CCC[C@H](C)N3C)[C@@H]12 [CHEMBL58824], the IC50 [9] is listed as 0.851 µM and the IC50 [10] is listed as 0.851 µM.
For O=C1N(Cc2ccccc2)[C@@H](Cc2ccccc2)[C@H](O)[C@@H](O)[C@H](Cc2ccccc2)N1Cc1ccccc1 [CHEMBL148543], the Ki (HIV type 1 protease) is listed as 0.56 µM.
For NS(=O)(=O)c1cc2c(s1)SCCC2=O [CHEMBL158261], the affinity (carbonic anhydrase II) is listed as 3.6 nM.
For NC1=NCCCSC1 [CHEMBL186856], the IC50 [11] is listed as 10.5 µM, the IC50 [12] is listed as 1.2 µM and the IC50 [13] is listed as 2.8 µM.
In the case of N[C@@]1(C(=O)O)C[S+]([O-])[C@H]2[C@H](C(=O)O)[C@H]21 (stereo partly shown) [CHEMBL218710], the Ki [6] is given as 0.508 µM and the Ki [7] is given as 0.447 µM.
In the case of C[C@@H]1CCCN1CCc1ccns1 [CHEMBL255141], the Ki (histamine H3 receptor) is given as 0.017 µM.
In the case of C[C@@H]1CCCN1CCc1ccccn1 [CHEMBL270807], the Ki (histamine H3 receptor) is listed as 0.2 µM.
In the case of C[C@@H]1OC(=O)[C@@H]2C[C@@H]3CCCC[C@@H]3[C@@H](/C=C/[C@H]3CCC[C@H](C)N3C)[C@H]12 [CHEMBL301670], the IC50 [9] is listed as 0.0955 µM and the IC50 [10] is listed as 0.427 µM.
In the case of NC1=NCCCS1 [CHEMBL306541], the IC50 [11] is given as 7.1 µM, the IC50 [12] is given as 2.9 µM and the IC50 [13] is given as 3.2 µM.
For NS(=O)(=O)c1cc2c(s1)S(=O)(=O)CCC2 [CHEMBL333193], the affinity (carbonic anhydrase II) is listed as 3.3 nM.
In the case of CN(CCc1ccc2ccccc2c1)[C@H]1CCCC[C@H]1N1CCCC1 [CHEMBL606937], the IC50 (σ opioid receptor) is given as 0.037 µM.
For CN(CCc1ccc2c(c1)OCO2)[C@@H]1CCCC[C@@H]1N1CCCC1 [CHEMBL606938], the IC50 (σ opioid receptor) is given as 0.034 µM.
In the case of N#Cc1ccc(Cc2cc([C@@H]3O[C@H](CO)[C@@H](O)[C@H](O)[C@H]3O)ccc2Cl)cc1 [CHEMBL1807550], the IC50 [14] is listed as 10 µM and the IC50 [15] is listed as 0.01 µM.
For CCOc1ccc(Cc2cc([C@@H]3O[C@H](CO)[C@@H](O)[C@H](O)[C@H]3O)ccc2Cl)cc1 [CHEMBL3125318], the IC50 [14] is given as […] and the IC50 [15] is given as 3.1 µM.
With NC1CCCC1c1ccccc1 (stereo not shown) [cypenamine] the Ki (nAchR α4β4) was 4.11 µM, the “ligand efficiency (LE)” value (nAchR α4β4; calculated from Ki) was 0.616 kcal/mol/heavy atom and the Ki (nAchR α3β4) was 2.69 µM. The “ligand efficiency (LE)” value (nAchR α3β4) was 0.637 kcal/mol/heavy atom and the Ki [16] was 4.65 µM.
